Data from PMC10979060 (Heliyon, 2024).
Where two headings read alike, the source gives them in different places. One block for each substance: values may come before it. No end group written: not given here.

How the values were obtained:
ACE [1] = assay: ACE-inhibitory kinetics; format: biochemical
Summary of the method: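 Reciprocal velocity was plotted against reciprocal HHL concentration (Lineweaver–Burk). Vmax came from the Y-axis intercept and Km from the X-axis intercept. The inhibition mode was assigned from the plot pattern. Runs were in triplicate.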

ACE [2] = conditions: cited from earlier work

Km values (ACE [1]; Lineweaver–Burk, HHL 0.5, 1, 2 mM, peptide added vs control, triplicate): higher than that of the control
Substance: KKCHFWPFPW [KKCHFWPFPW]
inhibition mode (ACE [1]; Lineweaver–Burk, HHL 0.5, 1, 2 mM, peptide 0, 17.63, 35.26, 70.52, 105.78, 141.04, 176.3 μM, triplicate): competitive inhibition
inhibitor class (substrate-type, prodrug-type or true inhibitor) (ACE [1]; according to the Lineweaver–Burk plot): true inhibitor

Substance: MEGAQEAQGD
IC50 (ACE [2]; peptide from sea cucumber, ref [38]): 4.5 µM

Substance: Tyr-Arg-Pro-Tyr
IC50 (ACE [2]; peptide from bonito, ref [37]): 320 µM

Substance: Val-Lys-Pro
IC50 (ACE [2]; peptide from freshwater clam, ref [39]): 3.7 µM
